The results in this text go back to ChEMBL document CHEMBL4808167, “Design, Synthesis, and Evaluation of Small Molecule Gαq/11 Protein Inhibitors for the Treatment of Uveal Melanoma” (J Med Chem, 2021).

Calls of active or inactive are those of the source. The rule behind the calls is not given here.

The target in series [1] is T1, GNAQ/GNA11 (Homo sapiens) (UniProt P50148+P29992). Put plainly: Inhibition of Galphaq/11 (unknown origin) expressed in CHO cells coexpressing M1 receptor assessed as reduction in carbachol-induced IP1 accumulation at 10 uM preincubated for 1 hr followed by carbachol stimulation and measured after 1 hr by HTRF assay relative to control. Type of series: cell-based. The settings on record: time 2.0 hrs. (In general: Time-resolved FRET reads energy transfer from a long-lived donor to a nearby acceptor.)

Series [2] concerns the target T1, GNAQ/GNA11 (Homo sapiens). Description: Inhibition of Galphaq/11 in human MP41 cells assessed as induction of YAP phosphorylation at 15 to 30 uM after 48 hrs by Western blot analysis. Type of series: cell-based. The settings on record: dose 15-30 µM. In outline:
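92.1 and MP41 cells plated overnight, then exposed to compound 48 h. Lysed in ice-cold buffer and protein quantified by BCA. Resolved on 8−12% SDS−PAGE and transferred to PVDF. Probed for p-YAP Ser127, total YAP, p-ERK1/2 Thr202/Tyr204 and total ERK1/2, with GAPDH as loading control. ECL detection, triplicate.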
For orientation: A western blot detects proteins with antibodies after separation by electrophoresis.

Series [3] has as its system 921. Description: Inhibition of cell invasion in human 921 cells at 5 to 15 uM incubated for 48 hrs by transwell assay. The format is functional, cell-based. Conditions: dose 5-15 µM. A digest of the protocol:
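92.1 or MP41 cells (1 × 10⁴/well) seeded in serum-free medium in the upper transwell chamber, with 20% FBS medium below. Left overnight, then treated 48 h. Non-migrated cells swabbed off; cells on the lower side stained with crystal violet 30 min and counted by light microscopy (×40 for migration, ×100 for invasion). Mean ± SD, n = 3.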

Series [4] is described as follows: Oral bioavailability in ICR mouse at 30 mg/kg measured upto 24 hrs by LC-MS/MS analysis. Type of series: ADME, organism-based. Conditions: in vivo. A digest of the protocol:
(§1)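 Single-dose PK in male ICR mice (n = 6): 10 mg/kg iv or 30 mg/kg po, vehicle 5% DMSO/95% saline. Blood (30 μL) by catheter at 0, 5, 15, 30 min and 1, 2, 4, 6, 8, 24 h; plasma by centrifugation, stored −80 °C, measured by LC–MS/MS. Parameters from noncompartmental analysis, mean SD.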

The nature of series [5]: AUC(0 to t) in ICR mouse at 30 mg/kg, po measured upto 24 hrs by LC-MS/MS analysis. Details: route oral, dose 30 mg/kg, time <=24. The settings on record: in vivo. Type of series: ADME, organism-based. In outline: (§2)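 Single dose in male ICR mice, 10 mg/kg iv or 30 mg/kg po, dissolved in 5% DMSO/95% saline. Blood drawn by catheter at 0, 5, 15, 30 min and 1, 2, 4, 6, 8, 24 h. Plasma spun 6800g 6 min at 2−8 °C, stored −80 °C, quantified by LC−MS/MS. Noncompartmental parameters, mean ± SD, n = 6.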

Series [6] relates to MP41. Put plainly: Antiproliferative activity against human MP41 cells assessed as inhibition of cell growth at 15 to 30 uM by CCK8 assay. Type of series: functional, cell-based. The settings on record: dose 15-30 µM, time 24-96 hrs, TDE = time-dependent effect. Background: Tetrazolium dyes change colour on reduction, which living cells bring about.
The nature of series [7]: Cmax in ICR mouse at 30 mg/kg, po measured upto 24 hrs by LC-MS/MS analysis. The format is ADME, organism-based. Further details: route oral, dose 30 mg/kg, time <=24. The settings on record: in vivo. A digest of the protocol:
as §2

The test system of series [8] is 921. Description: Antiproliferative activity against GNAQ knock down human 92.1 cells assessed as inhibition of cell growth at 10 to 15 uM after 72 hrs by CKK8 assay. The format is functional. The settings on record: dose 10-15 µM.
For series [9], the target named is T2, GNAQ/GNA11 (Homo sapiens, UniProt P50148+P29992).
T2 sequence (P50148 whole entry): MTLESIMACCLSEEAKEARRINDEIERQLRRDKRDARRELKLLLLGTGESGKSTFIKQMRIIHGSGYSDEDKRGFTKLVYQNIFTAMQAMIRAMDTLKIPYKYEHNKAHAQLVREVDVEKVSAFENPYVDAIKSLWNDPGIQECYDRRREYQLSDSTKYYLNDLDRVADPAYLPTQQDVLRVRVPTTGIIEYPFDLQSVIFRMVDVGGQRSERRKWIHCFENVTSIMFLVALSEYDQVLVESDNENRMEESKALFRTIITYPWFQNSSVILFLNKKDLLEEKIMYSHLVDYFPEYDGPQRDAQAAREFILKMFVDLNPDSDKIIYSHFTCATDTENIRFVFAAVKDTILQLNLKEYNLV
T2 sequence (P29992 whole entry): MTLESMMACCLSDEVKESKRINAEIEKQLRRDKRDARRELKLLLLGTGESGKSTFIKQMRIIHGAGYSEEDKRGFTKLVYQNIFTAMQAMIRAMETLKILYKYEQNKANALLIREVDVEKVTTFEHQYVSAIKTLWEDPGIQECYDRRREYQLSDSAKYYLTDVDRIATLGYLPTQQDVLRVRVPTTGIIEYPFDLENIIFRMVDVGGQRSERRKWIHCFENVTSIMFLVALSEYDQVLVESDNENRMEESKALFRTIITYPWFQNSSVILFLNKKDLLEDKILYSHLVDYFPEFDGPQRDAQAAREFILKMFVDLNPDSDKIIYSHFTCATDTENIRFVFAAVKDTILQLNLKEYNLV
Description: Inhibition of Galphaq/11 (unknown origin) expressed in CHO cells coexpressing M1 receptor assessed as reduction in carbachol-induced IP1 accumulation preincubated for 1 hr followed by carbachol stimulation and measured after 1 hr by HTRF assay. The format is cell-based.

A short description of series [10]: Induction of apoptosis in human 921 cells assessed as necrotic cells at 15 uM after 48 hrs by Annexin-V-FITC/propidium iodide staining based flow cytometry (reference value: 0.26%). The format is functional.
A short description of series [11]: Volume of distribution at steady state in ICR mouse at 10 mg/kg, iv measured upto 24 hrs by LC-MS/MS analysis. Type of series: ADME, organism-based. The settings on record: in vivo, read-out: Vdss. In outline:
as §1

Turning to `CC[C@@H](C)[C@H](N)C(=O)N1CCn2cc(-c3ccccc3)nc2[C@@H]1CC1CCCCC1`, the inhibition (usually the drop in the measured response relative to a control, in per cent) in series [1] amounted to 36.5%. For the same compound, the inhibition entry in [2] and in [3] was “Active” in each case. Also, in series [4], the bioavailability (in general, dose-corrected exposure relative to a reference, in per cent) worked out at 92.6%. For the same compound, the AUC(0-t) (usually exposure summed from dosing to a finite time, without extrapolation to infinity) at 24 h in series [5] came out at 5940 ng·h/mL. The Activity result in [6] was “Tde”; in series [10], 0.36%. Also, in series [7], the Cmax (in general, the peak of the concentration-time curve) came out at 2890 ng/mL. The result in series [8] was inactive. The IC50 (in general, the concentration that inhibits the measured activity by half) in series [9] amounted to 22.6 µM. In addition, the Vd in series [11] is 4.53 L/kg.
